From ChEMBL document CHEMBL1132618, “Cytotoxicity of (2,2':6',2''-terpyridine)platinum(II) complexes to Leishmania donovani, Trypanosoma cruzi, and Trypanosoma brucei” (J Med Chem, 1999)

Tests used:
[1] = test system: Leishmania donovani; assay: Antiparasitic activity against Leishmania donovani for % inhibition at 30 uM concentration T/100 means the compound was toxic to macrophages but more toxic to parasites that is none present, 100% inhibition; assay type: functional, organism-based
Procedure, shortened: (§1)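 L. donovani MHOM/ET/67/L82 amastigotes from golden hamster spleen infect CD1 mouse peritoneal macrophages at 10:1 in RPMI 1640 + 10% hiFCS, 37 °C, 5% CO2. Compound exposure is a 3-fold dilution series from 30 μM, quadruplicate cultures, 5 days, with medium + drug replaced once. Cells are methanol-fixed and Giemsa-stained, and the proportion of infected cells is compared with untreated cultures. ED50 is derived by linear regression.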

[2] = test system: Leishmania donovani; assay: Compound was tested for antiparasitic activity caused against Leishmania donovani for percentage inhibition at 3 uM concentration; assay type: functional, organism-based; procedure, shortened: as §1
[3] = test system: Leishmania donovani; assay: Antiparasitic activity against Leishmania donovani for % inhibition at 10 uM concentration T/100 means the compound was toxic to macrophages but more toxic to parasites that is none present, 100% inhibition; assay type: functional, organism-based; procedure, shortened: as §1
[4] = test system: Trypanosoma brucei; assay: Antiparasitic activity against Trypanosoma brucei, percentage inhibition at 10 uM concentration; assay type: functional, organism-based
Procedure, shortened: (§2)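 T. brucei S427 bloodstream trypomastigotes are grown in HMI-18 + 20% hiFCS at 37 °C, 5% CO2. Compound exposure is a 3-fold dilution series from 30 μM, triplicate cultures, 72 h. Read-out is an MTT-based cytotoxicity assay, or Coulter counting of cells/mL in the dose-range screen. ED50 is derived by linear regression of dose-response.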

[5] = test system: Trypanosoma brucei; assay: Antiparasitic activity against Trypanosoma brucei, percentage inhibition at 30 uM concentration; assay type: functional, organism-based; procedure, shortened: as §2
[6] = test system: Trypanosoma brucei; assay: Antiparasitic activity caused against Trypanosoma brucei for percentage inhibition at 3 uM concentration; assay type: functional, organism-based; procedure, shortened: as §2
[7] = test system: Trypanosoma brucei; assay: Compound was tested for antiparasitic activity caused against Trypanosoma brucei for percentage inhibition at 1 uM concentration; assay type: functional, organism-based; procedure, shortened: as §2
[8] = test system: Trypanosoma cruzi; assay: Antiparasitic activity against Trypanosoma cruzi for % inhibition at 10 uM concentration T/+ means the compound was toxic to macrophages but parasites still present; assay type: functional, organism-based
Procedure, shortened: (§3)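 T. cruzi Y strain (MHOM/BR/00/Y) trypomastigotes from MDCK cells infect CD1 mouse peritoneal macrophages at 5:1 in RPMI 1640 + 10% hiFCS, 37 °C, 5% CO2. Compound exposure is a 3-fold dilution series from 30 μM, quadruplicate, 3 days. Read-out is the proportion of infected cells after methanol fixation and Giemsa staining, versus untreated cultures. ED50 is derived by linear regression.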

[9] = test system: Trypanosoma cruzi; assay: Antiparasitic activity against Trypanosoma cruzi for % inhibition at 30 uM concentration T/+ means the compound was toxic to macrophages but parasites still present; assay type: functional, organism-based; procedure, shortened: as §3
[10] = test system: Trypanosoma cruzi; assay: Antiparasitic activity against Trypanosoma cruzi for % inhibition at 3 uM concentration T/+ means the compound was toxic to macrophages but parasites still present; assay type: functional, organism-based; procedure, shortened: as §3
[11] = test system: Trypanosoma cruzi; assay: Compound was tested for antiparasitic activity caused against Trypanosoma cruzi for effective dose for 50% activity

In the case of “(2,2':6',2''-terpyridine)platinum (II) complex”, the inhibition [1] was “Total inhibition”, the inhibition [2] was 99.8% and the inhibition [3] was “Total inhibition”. It also gave an inhibition [4] of 100%, an inhibition [5] of 100% and an inhibition [6] of 100%. The inhibition [7] was 100%, the inhibition [8] was “toxic to macrophages but parasites still present” and the inhibition [9] was “toxic to macrophages but parasites still present”. The inhibition [10] was “toxic to macrophages but parasites still present” and the ED50 [11] was 4 µM.
